Test results from PMC10759213 (RSC Advances, 2024).
Where two headings read alike, the source gives them in different places.

Legend:
[1] = target: urease (Canavalia ensiformis, UniProt P07374); assay: In vitro urease inhibition assay; assay type: biochemical
[2] = DPPH radical scavenging antioxidant assay; settings: for Antioxidant activity % Inhibition ± SD: DPPH 300 μM, 37 °C, 30 minutes; for Antioxidant activity EC50: concentration required to scavenge 50% of DPPH; for Antioxidant activity (in words): DPPH
Outline: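 Test sample mixed with ethanolic DPPH radical solution (300 μM before mixing), incubated at 37 °C for 30 min, and absorbance read at 515 nm. Percent radical inhibition was calculated against a DMSO negative control, with ascorbic acid as the standard. EC50 is the sample concentration (μg ml−1) needed to scavenge 50% of DPPH.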

urease, sequence (P07374 whole entry, looked up): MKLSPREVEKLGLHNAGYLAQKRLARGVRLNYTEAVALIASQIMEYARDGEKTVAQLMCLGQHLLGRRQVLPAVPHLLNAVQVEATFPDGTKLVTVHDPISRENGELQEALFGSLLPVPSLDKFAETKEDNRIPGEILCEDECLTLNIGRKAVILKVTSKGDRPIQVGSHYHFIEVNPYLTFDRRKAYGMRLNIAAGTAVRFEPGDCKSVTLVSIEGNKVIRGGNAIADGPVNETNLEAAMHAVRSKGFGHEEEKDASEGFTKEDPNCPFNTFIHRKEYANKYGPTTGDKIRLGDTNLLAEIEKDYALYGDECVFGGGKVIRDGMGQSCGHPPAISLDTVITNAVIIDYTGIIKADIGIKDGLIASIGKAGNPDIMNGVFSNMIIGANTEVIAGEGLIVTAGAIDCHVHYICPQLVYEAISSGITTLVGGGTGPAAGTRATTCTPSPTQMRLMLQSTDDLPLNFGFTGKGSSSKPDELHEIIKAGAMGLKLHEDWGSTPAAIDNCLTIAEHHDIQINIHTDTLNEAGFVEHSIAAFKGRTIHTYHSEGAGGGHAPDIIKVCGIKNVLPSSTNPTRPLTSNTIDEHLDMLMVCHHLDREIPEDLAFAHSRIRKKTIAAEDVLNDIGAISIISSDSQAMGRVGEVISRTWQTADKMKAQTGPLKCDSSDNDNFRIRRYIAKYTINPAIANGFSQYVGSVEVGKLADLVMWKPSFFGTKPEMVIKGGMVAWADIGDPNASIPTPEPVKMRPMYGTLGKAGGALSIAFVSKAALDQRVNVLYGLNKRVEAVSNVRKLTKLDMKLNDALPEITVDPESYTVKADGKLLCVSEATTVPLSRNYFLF

SMILES | IC50 ([1]; read-out: Urease inhibition IC50 ± SD, indophenol method, 15 min at 30 °C, pH 8.2, triplicate) [µM] | Antioxidant activity % Inhibition ± SD [2] [%] | Antioxidant activity EC50 [2] [µg/mL] | IC50 [1] [µM] | Antioxidant activity (in words) [2]
CC(=O)NO [Acetohydroxamic acid, reference compound] | 37 |  |  |  | 
O=C1O[C@H]([C@@H](O)CO)C(O)=C1O [Ascorbic acid, reference compound] |  | 80 | 8.3 |  | 
c1ccc2cc3[nH]c(-c4c[nH]c5ccccc45)nc3cc2c1 [Compound 1, 2-(1H-Indol-3-yl)-1H-naphtho[2,3-d]imidazole] |  | 71.1 ± 0.01 | 37.5 | 92.3 ± 0.2 | excellent antioxidant activity
CCOc1ccc(-c2nc3cc4ccccc4cc3[nH]2)cc1OC [Compound 2, 2-(4-Ethoxy-3-methoxyphenyl)-1H-naphtho[2,3-d]imidazole] |  | 43 ± 0.01 |  | 73.5 ± 0.65 | 
COc1cc(-c2nc3cc4ccccc4cc3[nH]2)ccc1OC(C)=O [Compound 3, 2-Methoxy-4-(1H-naphtho[2,3-d]imidazol-2-yl)phenyl acetate] |  | 67.4 ± 0.01 | 75 | 56.3 ± 0.78 | excellent antioxidant activity
Oc1ccc(Cl)cc1-c1nc2cc3ccccc3cc2[nH]1 [Compound 4, 4-Chloro-2-(1H-naphtho[2,3-d]imidazol-2yl)phenol] |  | 29 ± 0.01 |  | 34.2 ± 0.72 | 
COc1cc(-c2nc3cc4ccccc4cc3[nH]2)cc(OC)c1O [Compound 5, 2,6-Dimethoxy-4-(1H-naphtho[2,3-d]imidazol-2-yl)phenol] |  | 12 ± 0.01 |  |  | 
COc1ccc(-c2nc3cc4ccccc4cc3[nH]2)cc1O [Compound 6, 2-Methoxy-5-(1H-naphtho[2,3-d]imidazol-2-yl) phenol] |  | 71 ± 0.01 | 37.5 |  | excellent antioxidant activity
CCOc1cc(-c2nc3cc4ccccc4cc3[nH]2)ccc1OC [Compound 7, 2-(3-Ethoxy-4-methoxyphenyl)-1H-naphtho[2,3-d]imidazole] |  | 57.8 ± 0.01 | 100 |  | 
c1csc(-c2nc3cc4ccccc4cc3[nH]2)c1 [Compound 8, 2-(Thiophen-2-yl)-1H-naphtho[2,3-d]imidazole] |  | 32 ± 0.01 |  | 86.4 ± 0.78 | 
COc1ccc(-c2nc3cc4ccccc4cc3[nH]2)cc1OC [Compound 9, 2-(3,4-Dimethoxyphenyl)-1H-naphtho[2,3-d]imidazole] |  | 57.8 ± 0.02 | 100 | 67.14 ± 0.67 | 
Oc1ccc(-c2nc3cc4ccccc4cc3[nH]2)c(O)c1O [Compound 10, 4-(1H-Naphtho[2,3-d]imidazol-2-yl)benzene-1,2,3-triol] |  | 57.9 ± 0.02 | 100 |  | 
COc1ccc(Br)c(-c2nc3cc4ccccc4cc3[nH]2)c1O [Compound 11, 3-Bromo-6-methoxy-2-(1H-naphtho[2,3-d]imidazol-2-yl)phenol] |  | 71.1 ± 0.01 | 37.5 | 42.4 ± 0.65 | excellent antioxidant activity
c1ccc(-c2nc3cc4ccccc4cc3[nH]2)cc1 [Compound 12, 2-Phenyl-1H-naphtho[2,3-d]imidazole] |  | 43 ± 0.01 |  |  | 
COc1cc(-c2nc3cc4ccccc4cc3[nH]2)c(OC)cc1Br [Compound 13, 2-(4-Bromo-2,5-dimethoxyphenyl)-1H-naphtho[2,3-d]imidazole] |  | 57.7 ± 0.01 | 100 |  | 
Fc1cc(Br)ccc1-c1nc2cc3ccccc3cc2[nH]1 [Compound 14, 2-(4-Bromo-2-fluorophenyl)-1H-naphtho[2,3-d]imidazole] |  | 23 ± 0.01 |  |  | 
Brc1cccc(-c2nc3cc4ccccc4cc3[nH]2)c1 [Compound 15, 2-(3-Bromophenyl)-1H-naphtho[2,3-d]imidazole] |  | 69.3 ± 0.01 | 75 |  | excellent antioxidant activity
